In series [1] the test system is Salmonella typhimurium. Briefly: Genotoxicity in Salmonella typhimurium TA-1538 after 2 days by Ames test relative to control. The following applies: salmonella enterica subsp. enterica serovar typhimurium, 48 h. Format: toxicity, organism-based. The essentials:
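Compounds were tested at 1, 10, 100 and 500 μg, added in Me2SO to top agar. His+ revertant colonies were counted after 2 days at 37 °C and compared with Me2SO-only plates.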
(In general: In the Ames test, an excess of revertant colonies over the control signals mutagenicity.)

In series [2] the test system is Salmonella typhimurium. Kind of series: Genotoxicity in Salmonella typhimurium TA-1538 after 2 days by Ames test in presence of C57BL/6J mouse liver S9 fraction relative to control. It is filed as toxicity, organism-based. To be noted: salmonella enterica subsp. enterica serovar typhimurium, s9, 48 h.
The species entered for series [3] is Mus musculus. Kind of series: Carcinogenic activity in Swiss albino mouse. It is filed as toxicity, organism-based. The following applies: in vivo.
Series [4] is described as follows: Drug level in po dosed human urine treated with lidocaine. The following applies: in vivo. It is filed as ADME, organism-based. The essentials:
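Analysed by chemical-ionization MS stable isotope dilution, with deuterated N-hydroxy analogues as internal standards. Samples were measured before and after TiCl3 reduction. Released 2,6-dimethylaniline was followed by m/e 122/124 ratios and by GC-CIMS selected ion monitoring. Values are given as % of dose.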

Series [5] in a line: Drug level in ventricular arrthymia patient urine treated with lidocaine at 1.4 mg/min, iv administered for 36 hrs measured after 30 hrs measured after 30 hrs. Format: ADME, organism-based. To be noted: human, in vivo. The essentials:
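Aliquots were analysed immediately after collection by CIMS stable isotope dilution with deuterated analogues as internal standards. Analysis was run before and after TiCl3 reduction of the urine.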

Series [6] is described as follows: Plasma concentration in ventricular arrthymia patient at 1.4 mg/min, iv administered for 36 hrs measured after 30 hrs. It is filed as ADME, organism-based. To be noted: human.

As for `CCN(CC)CC(=O)N(O)c1c(C)cccc1C`, the Activity entry in series [1], in series [2] and in series [3] was “Non-toxic” each time.

For `[2H]C([2H])([2H])CNCC(=O)N(O)c1c(C)cccc1C`, in series [3], the Activity result is given as “Non-toxic”.

Turning to `Cc1cccc(C)c1N(O)C(=O)CCl`, the Activity entry in series [3] was “Non-toxic”.

Turning to `Cc1cccc(C)c1NO`, the Drug excretion result in series [4] and in series [5] was “metabolite_detected” each time. Further, the Activity result in series [1], in series [2] and in series [3] was “Non-toxic” in each case.

Regarding `Cc1cccc(C)c1N`, the Activity result in series [1] and in series [2] was “Non-toxic” throughout.

`CCN(CC)CC(=O)Nc1c(C)cccc1C` [LIDOCAINE]: the Drug excretion result in series [4] and in series [5] was “metabolite_detected” throughout. The same molecule returned a concentration at 30 h in series [6] of 3100 ng/mL.

As for `CCNCC(=O)N(O)c1c(C)cccc1C`, the Activity result in series [1], in series [2] and in series [3] was “Non-toxic” each time.

On to `[2H]C([2H])(C)N(CC(=O)N(O)c1c(C)cccc1C)C([2H])([2H])C`, for which, in series [3], the Activity result is listed as “Non-toxic”.

For `CCNCC(=O)Nc1c(C)cccc1C`, the Drug excretion entry in series [4] and in series [5] was “metabolite_detected” throughout. The Activity result in series [1] and in series [2] was “Non-toxic” throughout. The concentration at 30 h in series [6] was found to be 680 ng/mL.

For `[2H]C([2H])(NCC)C(=O)Nc1c(C)cccc1C`, the Drug excretion result in series [4] and in series [5] was “metabolite_detected” in each case.

As for `[2H]C([2H])(C)N(CC)CC(=O)Nc1c(C)cccc1C`, the Drug excretion result in series [4] and in series [5] was “metabolite_detected” throughout.
